Experimental findings from ChEMBL document CHEMBL4699492, “Discovery of Novel Pyrazolo[3,4-b] Pyridine Derivatives with Dual Activities of Vascular Remodeling Inhibition and Vasodilation for the Treatment of Pulmonary Arterial Hypertension” (J Med Chem, 2020) are described below.

In brackets after ≈: the same amount, converted by molar mass. Activity calls are given as the source filed them. The rule behind the calls is not given here.

The subject of data set [1] is Rattus norvegicus. As to the kind of experiment: Inhibition of vascular remodeling activity in Sprague-Dawley rat model of hypoxia-induced pulmonary artery hypertension assessed as weight ratio of right ventricle/left ventricle plus septum at 10 mg/kg, po administered daily for 2 weeks (reference value: 0.63). The format is functional.
For data set [2], the system named is Rattus norvegicus. Description: Inhibition of vascular remodeling activity in Sprague-Dawley rat model of hypoxia-induced pulmonary artery hypertension assessed as decrease in ratio of RV/tibial length at 10 mg/kg, po administered daily for 2 weeks. The format is functional, organism-based.
Data set [3] deals with Rattus norvegicus. Description: Inhibition of vascular remodeling activity in Sprague-Dawley rat model of hypoxia-induced pulmonary artery hypertension assessed as reduction in pulmonary artery medial thickness at 10 mg/kg, po administered daily for 2 weeks by H and E staining based digital microscopic analysis. The format is functional, organism-based. Summed up: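 Hypoxia model in male SD rats (10% O2, 4 weeks) with oral dosing at 10 mg/kg daily for 14 days in 0.5% CMC-Na. Paraffin-embedded lung tissue was cut into 5 µm sections and stained with H&E. Pulmonary artery medial thickness was quantified, n = 5/group.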

Data set [4] has as its system Rattus norvegicus. As to the kind of experiment: In vivo stimulation of sGC in Sprague-Dawley rat model of hypoxia-induced pulmonary artery hypertension assessed as […] in PKG1 expression in lungs at 10 mg/kg, po administered daily for 2 weeks by Western blot analysis. It is filed as functional, organism-based. The procedure, abridged: (§1)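 Hypoxic PAH model in male SD rats (160-200 g) kept at 10% O2 for 4 weeks. Oral dosing at 10 mg/kg daily for 14 days, suspended in 0.5% CMC-Na; control and hypoxia groups received vehicle only. Lungs homogenized in RIPA with protease and phosphatase inhibitors. 30 µg protein run on 10% SDS-PAGE, then PVDF blotting, with β-actin as loading reference. Three independent runs.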
(In general: In western blotting, separated proteins are transferred to a membrane and probed.)

The subject of data set [5] is Rattus norvegicus. As to the kind of experiment: Inhibition of vascular remodeling activity in Sprague-Dawley rat model of hypoxia-induced pulmonary artery hypertension assessed as reduction in TGFbeta expression in lungs at 10 mg/kg, po administered daily for 2 weeks by Western blot analysis. It is filed as functional, organism-based. Summed up:
as §1

The nature of data set [6]: Solubility of compound in water at pH 3.5. It is filed as physicochemical. The conditions noted are these: buffer.

On to `Cc1ccccc1COc1nc2c(cc1-c1nc(N)cc(N)n1)c(C)nn2-c1ccccc1`, for which the Ratio in the data set with Rattus norvegicus [1] worked out at 0.38. Also, the inhibition result with Rattus norvegicus [2], in the data set with Rattus norvegicus [3] and in the data set on Rattus norvegicus [5] was “Active” throughout. Further, the result with Rattus norvegicus [4] was Active. In data set [6], this compound had a solubility of 0.028 µg/mL (≈ 0.064 µM).

Usually solubility stands for the concentration that dissolves in the medium under given conditions. The low end stands for little dissolved substance, the high end for much dissolved substance.
